From ChEMBL document CHEMBL3046946, “Design, synthesis, and insecticidal activities of new N-benzoyl-N'-phenyl-N'-sulfenylureas” (2009)
In brackets after ≈: the same amount, converted by molar mass.

Tests used:
Type in all cases: functional
[1] = test system: Mythimna separata; assay: Insecticidal activity against fourth-instar larval stage of Mythimna separata (Oriental armyworm) in compound-pretreated corn leaves assessed as mortality at 1 mg/l at 25 +/-1degC after 4 days
[2] = test system: Mythimna separata; assay: Insecticidal activity against fourth-instar larval stage of Mythimna separata (Oriental armyworm) in compound-pretreated corn leaves assessed as mortality at 0.25 mg/l at 25 +/-1degC after 4 days
[3] = test system: Mythimna separata; assay: Insecticidal activity against fourth-instar larval stage of Mythimna separata (Oriental armyworm) in compound-pretreated corn leaves assessed as mortality at 0.5 mg/l at 25 +/-1degC after 4 days
[4] = test system: Plutella xylostella; assay: Insecticidal activity against larvae of Plutella xylostella (diamondback moth) in cabbage leaves assessed as mortality at 25 +/-1degC treated for 5 secs before larval infestation measured after 4 days by leafdip method; conditions: 96 h
How it was run: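 Leaf-dip assay. Cabbage leaf disks (1.8 cm diameter) were dipped in test solution for 5 s, air-dried, and placed in tubes lined with filter paper. Ten second-instar larvae were added per tube. Percent mortality was read 4 days after treatment, in triplicate. LC50 was derived by Finney probit analysis of the mortality regression lines.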

[5] = test system: Culex pipiens pallens; assay: Insecticidal activity against fourth-instar larval stage of Culex pipiens pallens (mosquito) assessed as mortality at 0.01 mg/l at 25 +/-1degC after 8 days; conditions: 192 h
How it was run: (§1)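 Compounds dissolved in acetone, then diluted with distilled water to the test concentrations. Twenty fourth-instar larvae were placed in 10 mL of each test solution and reared for 8 days. Mortality was scored on a 0–100 scale, where 0 is no activity and 100 is total kill.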

[6] = test system: Culex pipiens pallens; assay: Insecticidal activity against fourth-instar larval stage of Culex pipiens pallens (mosquito) assessed as mortality at 0.005 mg/l at 25 +/-1degC after 8 days; conditions: 192 h; how it was run: as §1
[7] = test system: Spodoptera exigua; assay: Insecticidal activity against third-instar larval stage of Spodoptera exigua in cabbage leaves assessed as mortality at 25 +/-1degC treated for 5 secs before larval infestation measured after 4 days by leaf dip method; conditions: foliar, 96 h
How it was run: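 Leaf-dip assay. Fresh cabbage leaf disks (1.8 cm diameter) were dipped in test solution for 5 s before larvae were added. LC50 was calculated by Finney probit analysis of the mortality regression lines.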

[8] = test system: Culex pipiens pallens; assay: Insecticidal activity against fourth-instar larval stage of Culex pipiens pallens (mosquito) assessed as mortality at 0.0025 mg/l at 25 +/-1degC after 8 days; conditions: 192 h; how it was run: as §1
[9] = test system: Mythimna separata; assay: Insecticidal activity against fourth-instar larval stage of Mythimna separata (Oriental armyworm) in compound-pretreated corn leaves assessed as mortality at 40 mg/l at 25 +/-1degC after 4 days
[10] = test system: Culex pipiens pallens; assay: Insecticidal activity against fourth-instar larval stage of Culex pipiens pallens (mosquito) assessed as mortality at 2.5 mg/l at 25 +/-1degC after 8 days; conditions: 192 h; how it was run: as §1
[11] = test system: Mythimna separata; assay: Insecticidal activity against fourth-instar larval stage of Mythimna separata (Oriental armyworm) in compound-pretreated corn leaves assessed as mortality at 100 mg/l at 25 +/-1degC after 4 days
[12] = test system: Culex pipiens pallens; assay: Insecticidal activity against fourth-instar larval stage of Culex pipiens pallens (mosquito) assessed as mortality at 5 mg/l at 25 +/-1degC after 8 days; conditions: 192 h; how it was run: as §1
[13] = test system: Mythimna separata; assay: Insecticidal activity against fourth-instar larval stage of Mythimna separata (Oriental armyworm) in compound-pretreated corn leaves assessed as mortality at 50 mg/l at 25 +/-1degC after 4 days
[14] = test system: Culex pipiens pallens; assay: Insecticidal activity against fourth-instar larval stage of Culex pipiens pallens (mosquito) assessed as mortality at 1 mg/l at 25 +/-1degC after 8 days; conditions: 192 h; how it was run: as §1
[15] = test system: Mythimna separata; assay: Insecticidal activity against fourth-instar larval stage of Mythimna separata (Oriental armyworm) in compound-pretreated corn leaves assessed as mortality at 200 mg/l at 25 +/-1degC after 4 days
[16] = test system: Mythimna separata; assay: Insecticidal activity against fourth-instar larval stage of Mythimna separata (Oriental armyworm) in compound-pretreated corn leaves assessed as mortality at 2.5 mg/l at 25 +/-1degC after 4 days

| SMILES | mortality at 1 µg/mL [1] [%] | mortality at 0.25 µg/mL [2] [%] | mortality at 0.5 µg/mL [3] [%] | mortality at 0.01 µg/mL [5] [%] | mortality at 0.005 µg/mL [6] [%] | further results |
| --- | --- | --- | --- | --- | --- | --- |
| O=C(NC(=O)N(SSNc1ccc(OC(F)(F)F)cc1)c1ccc(OC(F)(F)F)cc1)c1c(F)cccc1F | 100 | 30 | 90 |  |  |  |
| O=C(NC(=O)N(SN1CCOCC1)c1ccc(OC(F)(F)F)cc1)c1c(F)cccc1F | 100 | 80 | 100 | 100 | 100 | LC50 [4]: 45.1 mg/L (≈ 94.5 µM); LC50 [7]: 21.4 mg/L (≈ 44.9 µM); mortality at 0.0025 µg/mL [8]: 20% |
| CCOC(=O)CCN(Cc1ccccc1)SN(C(=O)NC(=O)c1c(F)cccc1F)c1ccc(OC(F)(F)F)cc1 | 100 |  |  | 100 |  | mortality at 40 µg/mL [9]: 0.0025% |
| O=C(NC(=O)N(SNc1ccc(C(F)(F)F)cc1)c1ccc(C(F)(F)F)cc1)c1c(F)cccc1F | 100 | 45 | 80 |  |  |  |
| CCOC(=O)CCN(Cc1ccccc1)SN(C(=O)NC(=O)c1c(F)cccc1F)c1ccccc1 |  |  |  |  |  | mortality at 2.5 µg/mL [10]: 60%; mortality at 100 µg/mL [11]: 40%; mortality at 5 µg/mL [12]: 100%; mortality at 50 µg/mL [13]: 30%; mortality at 1 µg/mL [14]: 20%; mortality at 200 µg/mL [15]: 70% |
| O=C(NC(=O)N(SN(C(=O)NC(=O)c1c(F)cccc1F)c1ccc(OC(F)(F)F)cc1)c1ccc(OC(F)(F)F)cc1)c1c(F)cccc1F | 100 | 20 | 55 |  |  |  |
| CCOC(=O)CCN(Cc1ccccc1)SN(C(=O)NC(=O)c1c(F)cccc1F)c1ccc(Cl)cc1 | 100 | 30 | 50 | 60 | 0 |  |
| O=C(NC(=O)N(SN(C(=O)NC(=O)c1c(F)cccc1F)c1ccc(Cl)cc1)c1ccc(Cl)cc1)c1c(F)cccc1F | 100 | 25 | 85 |  |  |  |
| O=C(NC(=O)N(SN(C(=O)NC(=O)c1c(F)cccc1F)c1ccc(OC(F)(F)F)cc1)c1ccc(OC(F)(F)F)cc1)c1ccccc1Cl | 100 | 50 | 95 |  |  | LC50 [4]: 40.1 mg/L (≈ 53.6 µM); LC50 [7]: 31.4 mg/L (≈ 42 µM) |
| O=C(NC(=O)c1ccccc1Cl)Nc1ccc(OC(F)(F)F)cc1 [TRIFLUMURON] | 95 | 20 | 40 |  |  | LC50 [4]: 49.3 mg/L (≈ 137 µM); LC50 [7]: 12 mg/L (≈ 33.5 µM); mortality at 2.5 µg/mL [16]: 100% |
| O=C(NC(=O)N(SSNc1ccc(C(F)(F)F)cc1)c1ccc(C(F)(F)F)cc1)c1c(F)cccc1F | 100 | 10 | 70 |  |  |  |
| O=C(NC(=O)N(SN1CCCCC1)c1ccc(Cl)cc1)c1c(F)cccc1F | 100 | 20 | 100 | 90 | 0 | mortality at 0.0025 µg/mL [8]: 0% |
| O=C(NC(=O)N(SSN(C(=O)NC(=O)c1c(F)cccc1F)c1ccc(OC(F)(F)F)cc1)c1ccc(OC(F)(F)F)cc1)c1ccccc1Cl | 100 | 0 | 40 |  |  |  |
| O=C(NC(=O)N(SSN(C(=O)NC(=O)c1ccccc1Cl)c1ccc(OC(F)(F)F)cc1)c1ccc(OC(F)(F)F)cc1)c1ccccc1Cl | 85 | 10 | 60 |  |  | mortality at 2.5 µg/mL [16]: 100% |
| O=C(NC(=O)N(SNc1ccc(Cl)cc1)c1ccc(Cl)cc1)c1c(F)cccc1F | 100 | 0 | 70 |  |  |  |
| O=C(NC(=O)N(SSNc1ccc(C(F)(F)F)cc1)c1ccc(C(F)(F)F)cc1)c1ccccc1Cl | 70 | 0 | 60 |  |  | mortality at 2.5 µg/mL [16]: 100% |
| O=C(NC(=O)N(SN1CCCCC1)c1ccc(OC(F)(F)F)cc1)c1c(F)cccc1F | 100 | 50 | 100 | 100 | 100 | mortality at 0.0025 µg/mL [8]: 75% |
| O=C(NC(=O)c1c(F)cccc1F)Nc1ccc(Cl)cc1 [DIFLUBENZURON] | 100 | 45 | 100 | 100 | 50 | mortality at 0.0025 µg/mL [8]: 10% |
| O=C(NC(=O)N(SN1CCOCC1)c1ccc(Cl)cc1)c1c(F)cccc1F | 100 | 80 | 100 | 100 | 30 | mortality at 0.0025 µg/mL [8]: 0% |
| CCN(CC)SN(C(=O)NC(=O)c1c(F)cccc1F)c1ccc(OC(F)(F)F)cc1 | 100 | 60 | 100 | 100 | 100 | mortality at 0.0025 µg/mL [8]: 40% |
| O=C(NC(=O)N(SSN(C(=O)NC(=O)c1c(F)cccc1F)c1ccc(OC(F)(F)F)cc1)c1ccc(OC(F)(F)F)cc1)c1c(F)cccc1F | 100 | 20 | 50 |  |  |  |
| O=C(NC(=O)N(SSNc1ccc(OC(F)(F)F)cc1)c1ccc(OC(F)(F)F)cc1)c1ccccc1Cl | 100 | 30 | 60 |  |  |  |
| O=C(NC(=O)N(SN1CCCCC1)c1ccccc1)c1c(F)cccc1F |  |  |  |  |  | mortality at 2.5 µg/mL [10]: 70%; mortality at 100 µg/mL [11]: 40%; mortality at 5 µg/mL [12]: 100%; mortality at 50 µg/mL [13]: 0%; mortality at 1 µg/mL [14]: 0%; mortality at 200 µg/mL [15]: 90% |
| CCN(CC)SN(C(=O)NC(=O)c1c(F)cccc1F)c1ccc(Cl)cc1 | 100 | 20 | 70 | 100 | 10 | mortality at 0.0025 µg/mL [8]: 10% |
| CCN(CC)SN(C(=O)NC(=O)c1c(F)cccc1F)c1ccccc1 |  |  |  |  |  | mortality at 2.5 µg/mL [10]: 100%; mortality at 100 µg/mL [11]: 40%; mortality at 5 µg/mL [12]: 100%; mortality at 50 µg/mL [13]: 20%; mortality at 1 µg/mL [14]: 30%; mortality at 200 µg/mL [15]: 70% |
| O=C(NC(=O)N(SNc1ccc(OC(F)(F)F)cc1)c1ccc(OC(F)(F)F)cc1)c1c(F)cccc1F | 100 | 40 | 90 |  |  |  |
